Assay results published in publication PMC9907071 (Proceedings of the National Academy of Sciences of the …, 2022).
≈ marks a conversion by molar mass, not a printed value. Where “and” joins values, the source holds several entries; their conditions need not be identical. Identical values can stand only once. Like-named read-outs stand apart in the source and are kept apart here.

Experiments:
HsDHODH [1] = target: T1, HsDHODH (Homo sapiens, UniProt Q02127); test: biochemical
AbDHODH = target: T2, AbDHODH (Acinetobacter baumannii, UniProt B7GZW7); test: AbDHODH steady-state rate assay; type: biochemical
T2 sequence (B7GZW7 1-334): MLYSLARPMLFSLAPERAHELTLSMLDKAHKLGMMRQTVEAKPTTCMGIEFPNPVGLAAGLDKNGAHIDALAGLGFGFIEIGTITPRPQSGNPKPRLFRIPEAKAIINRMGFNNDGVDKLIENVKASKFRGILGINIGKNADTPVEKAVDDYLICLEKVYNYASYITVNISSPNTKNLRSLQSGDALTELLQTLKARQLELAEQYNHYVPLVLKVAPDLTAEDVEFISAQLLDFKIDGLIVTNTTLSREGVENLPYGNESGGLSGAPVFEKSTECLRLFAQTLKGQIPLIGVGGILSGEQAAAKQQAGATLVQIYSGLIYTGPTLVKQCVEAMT

A. baumannii AB307-0294 = test: Antimicrobial susceptibility testing in MM; type: cell-based, Acinetobacter baumannii; settings: for uracil rescue of growth: AB307, 0.2 mM uracil; for EC50: Acinetobacter baumannii, AB3070294, 24 h, read-out: AB307 EC50; for cidal or static activity by CFU vs initial inoculum: AB307 and HUMC1, DSM186 at >1 µg/mL, DSM161 at highest concentrations assessed
A. baumannii LAC-4 (MDR) = test: Antimicrobial susceptibility testing in MM; type: cell-based; settings: Acinetobacter baumannii, 24 h; for EC50: read-out: LAC-4 EC50; for MIC: read-out: LAC-4 MIC
Outline: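 Overnight (18 h) cultures in minimal medium (MM) plus casamino acids were diluted 1:1,000 and titred on LB plates. Test compound (in DMSO) was added at various concentrations, giving about 5 × 10^5 CFU/mL final. Medium-only and DMSO wells served as controls. Plates were shaken at 37 °C for 24 h, reading Å600 every 15 min. […] There were 2–4 technical replicates per concentration, and results are mean ± SEM of multiple independent studies.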

A. baumannii AB307 [2] = test: Efflux and permeability assay; type: cell-based, Acinetobacter baumannii; settings: DSM186 0.015 µg/mL
Microsomal stability [3] = type: in vitro ADME; settings: human liver microsomes
A. baumannii HUMC1 = test: Time-kill assay; type: cell-based, Acinetobacter baumannii; settings: DSM186 1 µg/mL, meropenem 1 µg/mL
Outline: (§1)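 Time-kill assays were run in pyrimidine-deficient MM at a fixed compound concentration: 1 µg/mL (2.9 µM) or 17.5 µg/mL (50 µM). Untreated and meropenem 1 µg/mL (2.6 µM) comparators were included. CFU was enumerated over time against the starting inoculum. Data are mean ± SEM of 2–4 independent studies, each with 2–5 technical replicates.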

A. baumannii strains = test: DSM186 on a panel of A. baumannii strains; type: cell-based, Acinetobacter baumannii; settings: for MIC: Acinetobacter baumannii
[4] = system: A. baumannii HUMC1 (CR-XDR); test: Antimicrobial susceptibility testing in MM; type: cell-based, Acinetobacter baumannii; settings: for EC50 / MIC: Acinetobacter baumannii, 24 h; for EC50: read-out: HUMC EC50
A. baumannii AB307 [5] = test: Time-kill assay; type: cell-based, Acinetobacter baumannii; settings: DSM186 1 µg/mL, DSM161 17.5 µg/mL, meropenem 1 µg/mL
Outline: as §1

A. baumannii AB307ΔpyrD = test: Time-kill assay; type: cell-based, Acinetobacter baumannii; settings: pyrimidine-deficient medium
Microsomal stability [6] = type: in vitro ADME; settings: mouse microsomes
HsDHODH [7] = target: T1, HsDHODH; settings: read-out: HsDHODH IC50; previously reported; ref [25], [27]; cited from earlier work
[8] = system: A. baumannii AB307-0294 isolates; test: Susceptibility of AB307-0294 isolates recovered from DSM161-treated mice; type: cell-based, Acinetobacter baumannii; settings: eight independent colonies of AB307 from three animals
Outline: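 Neutropenic BALB/c mice were infected in the thigh with AB307 and given test compound orally at 100 mg/kg at 0 and 12 h. Eight independent colonies were recovered from three sites in three animals and retested. MIC was determined by CFU at 24 h in MM, defined as growth within ± ½ log of the starting inoculum.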

[9] = read-out: MIC as measured by CFU

T1 sequence (Q02127 whole entry): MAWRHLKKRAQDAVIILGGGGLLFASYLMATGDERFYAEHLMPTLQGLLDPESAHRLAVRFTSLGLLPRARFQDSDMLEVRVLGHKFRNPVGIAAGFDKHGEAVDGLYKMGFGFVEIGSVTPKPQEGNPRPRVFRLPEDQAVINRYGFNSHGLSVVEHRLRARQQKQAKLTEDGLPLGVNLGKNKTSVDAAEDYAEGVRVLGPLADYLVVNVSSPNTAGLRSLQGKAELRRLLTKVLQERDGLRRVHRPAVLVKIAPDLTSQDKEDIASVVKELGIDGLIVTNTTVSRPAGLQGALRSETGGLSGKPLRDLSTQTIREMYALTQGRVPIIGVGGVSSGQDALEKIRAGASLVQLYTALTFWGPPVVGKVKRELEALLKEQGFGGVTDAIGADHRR

Compound	IC50 (AbDHODH) [nM]	uracil rescue of growth (A. baumannii AB307-0294)	EC50 (A. baumannii AB307-0294) [nM]	EC50 (A. baumannii LAC-4 (MDR)) [nM]	MIC (A. baumannii LAC-4 (MDR))	EC50 [4] [nM]	MIC ([4]; read-out: HUMC MIC)	time-kill: CFU over time vs starting inoculum (A. baumannii AB307 [5])	also measured
Cc1cc(Nc2ccc(C(F)(F)F)cc2)c2ccccc2n1 [DSM250]	85 ± 15	uracil rescue was also demonstrated	380 ± 140	1600	12.5 µM and 3.8 µg/mL	–	–	–	IC50 (HsDHODH [1]): > 100000 nM; concentrations showing some off-target activity (A. baumannii AB307-0294; AB307, uracil rescue study): above 10 µM
Cc1cc(Nc2ccc(S(F)(F)(F)(F)F)cc2)n2nc(C(C)(F)F)nc2n1 [DSM265]	590 ± 160	uracil rescue was also demonstrated	2700 ± 210	–	–	–	–	–	–
Cc1cc(Nc2ccc(S(F)(F)(F)(F)F)cc2)n2ccnc2n1 [DSM186]	28 ± 3.8	rescued by the addition of uracil	53 ± 8.2	170 ± 33	1.3 µM and 0.45 µg/mL	170 ± 3.3	0.78 µM and 0.27 µg/mL	decreased below the starting inoculum	IC50 (HsDHODH [1]): > 100000 nM; effect of combination of PAβN and PMBN on activity (A. baumannii AB307 [2]): less active than PMBN alone; effect of efflux inhibitor PAβN on activity (A. baumannii AB307 [2]; PAβN 70 µg/mL): somewhat increased the activity; effect of permeability-increasing agent PMBN on activity (A. baumannii AB307 [2]; PMBN 64 µg/mL): somewhat increased the activity; metabolic stability (Microsomal stability [3]): metabolically stable; time-kill: CFU over time vs starting inoculum (A. baumannii HUMC1): decreased below the starting inoculum; concentration inhibiting growth by CFU (A. baumannii strains; 17/23 strains, relative to starting inoculum (± ½ log) at 24 h): 1 µg/mL and 2.9 µM; activity across strains tested (A. baumannii strains; 30 strains including 12 CR-XDR isolates): active against all the 30 strains tested; MIC (A. baumannii strains; read-out: MIC assessed by Å600): 0.11 to 1.09 µg/mL (≈ 0.314 to 3.11 µM); MIC (A. baumannii strains; read-out: minimal inhibitory concentration): ≤ 1 µg/mL; concentration inhibiting growth by CFU (A. baumannii strains; remaining six strains): 2 µg/mL and 5.8 µM; MIC [4, 9]: 1.6 µM and 0.55 µg/mL; uracil rescue of growth ([4]; HUMC1, 0.2 mM uracil): rescued by the addition of uracil; time-kill: killing of DHODH deletion mutant (A. baumannii AB307ΔpyrD): neither DSM186 nor DSM161 caused increased killing; cidal or static activity by CFU vs initial inoculum (A. baumannii AB307-0294): cidal activity; metabolic stability (Microsomal stability [6]): less stable
Cc1cc(Nc2ccc(C(F)(F)F)c(F)c2)n2ncnc2n1 [DSM125]	910 ± 70	–	9600	–	–	34000	51 µM and 16 µg/mL	–	IC50 (HsDHODH [7]): > 100000 nM
Cc1cc(Nc2ccc(S(F)(F)(F)(F)F)cc2)n2ncnc2n1 [DSM161]	300 ± 110	uracil rescue was also demonstrated	1400 ± 300	4400 ± 470	25 µM and 8.8 µg/mL	8400 ± 850	25 µM and 8.8 µg/mL	decreased below the starting inoculum	IC50 (HsDHODH [7]): > 100000 nM; MIC [4, 9]: 50 µM and 17.5 µg/mL; fold difference in potency, drug-resistant strains vs drug-sensitive AB307 ([4]; HUMC1 and LAC-4 vs AB307): 3–6 fold; change in MIC (by CFU) of colonies recovered from treated animals [8]: no change in MIC; time-kill: killing of DHODH deletion mutant (A. baumannii AB307ΔpyrD): neither DSM186 nor DSM161 caused increased killing; cidal or static activity by CFU vs initial inoculum (A. baumannii AB307-0294): bacteriostatic; fold MIC by CFU higher than MIC by absorbance assay (A. baumannii AB307-0294; both strains (AB307, HUMC1)): 10 fold
C[C@@H](O)[C@H]1C(=O)N2C(C(=O)O)=C(S[C@@H]3CN[C@H](C(=O)N(C)C)C3)[C@H](C)[C@H]12 [meropenem, reference compound]	–	–	–	–	–	–	–	decreased below the starting inoculum	–
Cc1cc(Nc2ccc3c(c2)CCCC3)n2ccnc2n1 [DSM187]	170	–	–	–	–	–	–	–	–
